Measured values from publication PMC10108379 (RSC Advances, 2023).

Key:
HepG-2 cells = conditions: previous PD experiments of the group; cited from earlier work
[1] = Pharmacokinetics in rat plasma after oral administration of AR and SAR extracts; format: in vivo, Sprague-Dawley (SD) rats
[2] = Stability of the three components in rat plasma; format: in vitro ADME; conditions: for Stability, RE: n = 6
Procedure, shortened: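 Blank rat plasma spiked with each analyte at low, medium and high QC levels, then subjected to repeated freeze–thaw cycles. Samples were thawed to room temperature and precipitated with cold methanol containing puerarin as internal standard, then vortexed 3 min and centrifuged at 12 000 rpm for 15 min. Analysis was by UPLC-MS/MS on an HSS T3 column at 30 °C (0.1% formic acid water/acetonitrile gradient). Acceptance limit: within 15%.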

[3] = rat plasma, oral AR extract 5 mL kg^−1, n = 6
[4] = freeze–thaw cycles, high QC (200 / 300 / 250 μg mL^−1)
[5] = −20 °C for 30 days, high QC (200 / 300 / 250 μg mL^−1)

increase of AUC after administration of the SAR extract ([1]; SAR group compared to AR group, rats, oral) [%]	T max [1, 3] [h]	t 1/2 [1, 3] [h]	Structure (SMILES)	glucose consumption of HepG-2 cells (HepG-2 cells)	Stability, RE [2, 4] [%]	Stability, RE [2, 5] [%]	C max [1, 3] [ng/mL]	relative error (RE) after each stability experiment ([2]; 4 °C 24 h, −20 °C 30 days, freeze–thaw cycles, all QC levels) [%]	Stability, RE ([2]; autosampler at 4 °C for 24 h, low QC (2.0 / 3.0 / 2.5 μg mL^−1)) [%]	Stability, RE ([2]; freeze–thaw cycles, low QC (2.0 / 3.0 / 2.5 μg mL^−1)) [%]	Stability, RE ([2]; freeze–thaw cycles, medium QC (20.0 / 30.0 / 25.0 μg mL^−1)) [%]	Stability, RE ([2]; −20 °C for 30 days, low QC (2.0 / 3.0 / 2.5 μg mL^−1)) [%]	Stability, RE ([2]; −20 °C for 30 days, medium QC (20.0 / 30.0 / 25.0 μg mL^−1)) [%]
22.3	5.76 ± 0.52	3.01 ± 0.36	O=c1c2cc(O)c(O)cc2oc2cc(O)c([C@@H]3O[C@H](CO)[C@@H](O)[C@H](O)[C@H]3O)c(O)c12 [Mangiferin, mangiferin]	improved the glucose consumption	10.2	2.3	–	–	–	–	–	–	–
–	–	–	C[C@H]1CC[C@@]2(OC1)O[C@H]1C[C@H]3[C@@H]4CC[C@@H]5C[C@@H](O[C@@H]6O[C@H](CO)[C@H](O)[C@H](O)[C@H]6O[C@@H]6O[C@H](CO)[C@@H](O)[C@H](O)[C@H]6O)CC[C@]5(C)[C@H]4CC[C@]3(C)[C@H]1[C@@H]2C [Timosaponin AIII, timosaponin AIII]	improved the glucose consumption	3.8	10.6	3.67 ± 0.51	≤ 10.6	1.3	−0.1	6.8	2.2	6.3
